Test results from ChEMBL document CHEMBL1153229, “The first synthetic agonists of FFA2: Discovery and SAR of phenylacetamides as allosteric modulators” (Bioorg Med Chem Lett, 2010).

Experiments:
[1] = molecular target: T1, Free fatty acid receptor 2 (Homo sapiens) (UniProt O15552); assay: Agonist activity at human FFA2 receptor expressed in CHO cells assessed as inhibition of forskolin-induced cAMP production relative to acetate; format: functional, cell-based
T1 sequence (whole entry): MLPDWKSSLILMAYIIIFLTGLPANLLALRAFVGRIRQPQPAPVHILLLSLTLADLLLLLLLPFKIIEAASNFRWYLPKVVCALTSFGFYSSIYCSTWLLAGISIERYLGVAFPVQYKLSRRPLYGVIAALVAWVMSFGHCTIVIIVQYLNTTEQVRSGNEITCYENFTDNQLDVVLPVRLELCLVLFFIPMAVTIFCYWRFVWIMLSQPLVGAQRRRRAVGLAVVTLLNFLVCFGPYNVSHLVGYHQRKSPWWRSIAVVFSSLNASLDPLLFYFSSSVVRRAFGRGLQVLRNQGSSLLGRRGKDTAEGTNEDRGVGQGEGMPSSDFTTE
In short: (§1)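 Suspended cells, 10,000 per well, in Hank's balanced salt solution with 25 mM HEPES and 0.01% (w/v) BSA. Stimulated with forskolin (5 μM final) plus serially diluted test ligands, room temperature for 30 min. Antibody and lysis reagents then added, followed by overnight dark incubation with detection solution. Luminescence read (RLU). Efficacy expressed relative to acetate. Means of four experiments.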

[2] = molecular target: T2, Free fatty acid receptor 2 (Homo sapiens, UniProt O15552); assay: Agonist activity at human FFA2 receptor expressed in CHO cells assessed as inhibition of forskolin-induced cAMP production; format: functional, cell-based; in short: as §1
T2 sequence (O15552 whole entry): T1 sequence (whole entry)

SMILES	Efficacy [1]	IC50 [2]
O=C(Nc1ncc(F)s1)C1(c2ccc(Cl)cc2)CCCCC1	81%	8.5 µM
CNC(=O)[C@H](c1ccc(Cl)cc1)C(C)C	66%	11 µM
CC[C@H](C(=O)Nc1nccs1)c1ccc(Cl)cc1	105%	5 µM
Cc1nc(NC(=O)[C@H](c2ccc(Cl)cc2)C(C)C)sc1C	97%	1.8 µM
CCC[C@H](C(=O)Nc1nccs1)c1ccc(Cl)cc1	108%	5.5 µM
CC(C)(C)[C@H](C(=O)Nc1ncc(C#N)s1)c1ccc(Cl)cc1	106%	1.5 µM
CC(C)[C@H](C(=O)Nc1ccn[nH]1)c1ccc(Cl)cc1	–	> 100 µM
O=C(Cc1ccc(Cl)cc1)Nc1nccs1	< 30%	> 100 µM
CC(C)C(C(=O)Nc1nnn[nH]1)c1ccc(Cl)cc1 (racemic)	< 30%	> 100 µM
CC(C)C(c1ccc(Cl)cc1)S(=O)(=O)Nc1nccs1 (racemic)	< 30%	> 100 µM
CC(C)[C@H](NS(=O)(=O)c1nccs1)c1ccc(Cl)cc1	< 30%	> 100 µM
O=C(Nc1ncc(F)s1)C1(c2ccc(Cl)cc2)CCCC1	88%	5 µM
CC(C)[C@H](C(=O)Nc1ncc(C#N)s1)c1ccc(Cl)cc1	105%	2 µM
CC(C)(C)[C@H](C(=O)Nc1ncc(Cc2ccc(Cl)cc2)s1)c1ccc(Cl)cc1	100%	25 µM
O=C(Nc1nccs1)[C@@H](CC1CC1)c1ccc(Cl)cc1	72%	8.8 µM
CC(C)[C@H](C(=O)Nc1cccnn1)c1ccc(Cl)cc1	101%	2.3 µM
CC(C)(C)[C@H](C(=O)Nc1ncc(Br)s1)c1ccc(Cl)cc1	95%	0.7 µM
O=C(Nc1nccs1)C(c1ccc(Cl)cc1)c1ccc(Cl)cc1	< 30%	> 100 µM
COC(=O)c1cnc(NC(=O)[C@H](c2ccc(Cl)cc2)C(C)C)s1	98%	2 µM
CC(C)[C@H](C(=O)Nc1cnns1)c1ccc(Cl)cc1	48%	57 µM
CC(C)[C@H](C(=O)Nc1ncc[nH]1)c1ccc(Cl)cc1	55%	20 µM
CC(C)[C@H](C(=O)Nc1ncc(C(N)=O)s1)c1ccc(Cl)cc1	59%	71 µM

SMILES	Efficacy [1]	IC50 [2]
CC(C)C[C@H](C(=O)Nc1nccs1)c1ccc(Cl)cc1	68%	0.6 µM
CC(C)(C)[C@H](C(=O)Nc1ncc(N2CCS(=O)(=O)CC2)s1)c1ccc(Cl)cc1	118%	2.4 µM
CC(C)[C@H](C(=O)Nc1ccon1)c1ccc(Cl)cc1 (racemic)	90%	36 µM
CCC(=O)O	100%	–
Cc1csc(NC(=O)[C@H](c2ccc(Cl)cc2)C(C)C)n1	87%	1.4 µM
CC(C)[C@H](C(=O)Nc1nnc(C(F)(F)F)s1)c1ccc(Cl)cc1	115%	1.9 µM
CC(C)(C)[C@H](C(=O)Nc1ncc(S(C)(=O)=O)s1)c1ccc(Cl)cc1	107%	3.4 µM
CC(C)[C@H](C(=O)Nc1cc[nH]n1)c1ccc(Cl)cc1	< 30%	–
CC(C)(C)[C@H](C(=O)Nc1ncc(F)s1)c1ccc(Cl)cc1	92%	0.7 µM
CC(C)[C@H](C(=O)Nc1ncc(C(F)(F)F)s1)c1ccc(Cl)cc1	95%	1.5 µM
C=CC[C@H](C(=O)Nc1nccs1)c1ccc(Cl)cc1	88%	1.1 µM
CS(=O)(=O)c1ccc([C@@H](C(=O)Nc2ncc(F)s2)C2CC2)cc1	< 30%	> 100 µM
CC(C)(C)[C@H](C(=O)Nc1ncc(C(O)(C(F)(F)F)C(F)(F)F)s1)c1ccc(Cl)cc1	113%	1.2 µM
CC(C)[C@H](CNc1nccs1)c1ccc(Cl)cc1	< 30%	> 100 µM
CSc1cnc(NC(=O)[C@H](c2ccc(Cl)cc2)C(C)(C)C)s1	109%	0.5 µM
CC(C)[C@H](C(=O)NC1=NCCS1)c1ccc(Cl)cc1	109%	2.1 µM
CC(C)(C(=O)Nc1ncc(F)s1)c1ccc(Cl)cc1	57%	50 µM
CC(=O)O [ACETIC ACID]	100%	120 µM
CC(C)[C@H](C(=O)NC(C)(C)C)c1ccc(Cl)cc1	< 30%	> 100 µM
CC(C)[C@H](C(=O)Nc1nc(C(C)(C)C)cs1)c1ccc(Cl)cc1	45%	7.9 µM
O=C(Nc1ncc(F)s1)C1(c2ccc(Cl)cc2)CC1	< 30%	> 100 µM
CC(C)C(C(=O)Nc1ncccn1)c1ccc(Cl)cc1 (racemic)	50%	53 µM

SMILES	Efficacy [1]	IC50 [2]
CC(C)[C@@H](C(=O)Nc1nccs1)c1ccc(Cl)cc1	< 30%	> 100 µM
O=C(Nc1ncc(F)s1)C1(c2ccc(Cl)cc2)CCC1	89%	1.5 µM
CC(C)C(C(N)=O)c1ccc(Cl)cc1 (racemic)	< 30%	> 100 µM
O=C(Nc1ncc(F)s1)[C@H](c1ccnc(Cl)c1)C1CC1	120%	16 µM
CC(C)[C@H](C(=O)Nc1ccncc1)c1ccc(Cl)cc1	40%	56 µM
CC(C)[C@H](C(=O)NC1=NC(=O)CS1)c1ccc(Cl)cc1	96%	20 µM
CC(C)C(C(=O)O)c1ccc(Cl)cc1 (racemic)	< 30%	> 100 µM
CC(C)(C)[C@H](C(=O)Nc1ncc(N2CCOCC2)s1)c1ccc(Cl)cc1	111%	1.6 µM
CC(C)[C@H](C(=O)Nc1ncc(C(=O)O)s1)c1ccc(Cl)cc1	42%	79 µM
CC(C)[C@H](C(=O)Nc1nc(C(F)(F)F)cs1)c1ccc(Cl)cc1	123%	17 µM
O=C(Nc1ncc(F)s1)[C@H](c1ccc(Cl)cc1)C1CC1	103%	1.2 µM
CC(C)C(C(=O)Nc1nccs1)c1ccc(Cl)cc1 (racemic)	98%	0.8 µM
CC(C)(C)[C@H](C(=O)Nc1ncc(C(F)(F)F)s1)c1ccc(Cl)cc1	95%	1.5 µM
CC(C)[C@H](C(=O)Nc1ncns1)c1ccc(Cl)cc1	99%	2 µM
CN(C)c1cnc(NC(=O)[C@H](c2ccc(Cl)cc2)C(C)(C)C)s1	112%	1.6 µM
CC(C)[C@H](C(=O)Nc1cccc(F)n1)c1ccc(Cl)cc1	84%	1.1 µM
CC(C)[C@H](C(=O)NCc1ccccc1)c1ccc(Cl)cc1	< 30%	> 100 µM
CC(C)[C@H](C(=O)N(C)c1nccs1)c1ccc(Cl)cc1	37%	84 µM
CC(C)[C@H](C(=O)Nc1ccccc1)c1ccc(Cl)cc1	< 30%	> 100 µM
CC(C)C(C(=O)Nc1nc2ccccc2[nH]1)c1ccc(Cl)cc1 (racemic)	84%	5.2 µM
CC(C)C(C(=O)Nc1nc2ccccc2s1)c1ccc(Cl)cc1 (racemic)	91%	3 µM
CN1CCN(c2cnc(NC(=O)[C@H](c3ccc(Cl)cc3)C(C)(C)C)s2)CC1	113%	3.8 µM
